According to ChEMBL document CHEMBL1165887, “Structure-activity relationships of monomeric C2-aryl pyrrolo[2,1-c][1,4]benzodiazepine (PBD) antitumor agents” (J Med Chem, 2010):
The source made the active and inactive calls. The calls are words filed in the database; no cut-off is given here.

Key:
HCT-116 = experiment: Antitumor activity against human HCT116 cells xenografted in nu/nu BALB/c mouse assessed as delay in tumor growth at 300 ug/kg, iv; assay type: functional, cell-based
How it was run: (§1)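 Female nu/nu-BALB/c athymic nude mice bearing subcutaneous flank HCT 116 xenografts (10⁷ cells), dosed once intravenously at 300 μg/kg in 1% DMSO/saline once tumours reached 50-100 mm³; vehicle-only controls. Tumours measured by calliper 3 times a week (width² × length/2), expressed as volume relative to day 1. Body weight monitored daily over 12 days as % change from day 1.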

K562 = experiment: Cytotoxicity against human K562 cells after 96 hrs by alamar blue assay; assay type: functional, cell-based; settings: K562, 96 h
How it was run: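 K562 cells kept in RPMI with 10% fetal calf serum and 2 mM glutamine, seeded at 10⁴ cells/mL. Compounds serially diluted in DMSO and added in triplicate; exposure 96 h at 37 °C, 5% CO₂. Alamar Blue (1 μM final) then added for a further 4 h; read by fluorescence emission at 580-620 nm.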

Calf thymus DNA [1] = experiment: Binding affinity to calf thymus DNA assessed as change in melting temperature after 18 hrs; assay type: nucleic-acid assay; settings: Bos taurus
How it was run: (§2)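 Calf thymus DNA at a fixed 100 μM (DNAp, 50 μM bp) in pH 7.00 buffer of 10 mM NaH₂PO₄/Na₂HPO₄ and 1 mM Na₂EDTA, 1:5 ligand/DNAp ratio, DMSO ≤0.3% v/v. Mixture kept at 37 °C for the stated time, then melted while absorbance at 260 nm was monitored. Tm taken at the midpoint of the normalized profile; ΔTm = Tm(DNA+ligand) − Tm(DNA), corrected for DMSO; mean of at least three runs.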

Calf thymus DNA [2] = experiment: Binding affinity to calf thymus DNA assessed as change in melting temperature after 4 hrs; assay type: nucleic-acid assay; settings: Bos taurus; how it was run: as §2
[3] = Growth inhibition of human NCI60 cells after 48 hrs by SRB assay; assay type: functional; settings: NCI60, 48 h
Mus musculus = experiment: Toxicity in human HCT116 xenografter nu/nu BALB/c mouse assessed as change in body weight at 300 ug/kg, iv; assay type: organism-based; settings: in vivo, 0.3 mg/kg; how it was run: as §1

COc1cc2c(cc1OC)C(=O)N1C=C(c3ccc4ncccc4c3)C[C@H]1C=N2
Activity (HCT-116): Active
IC50 (K562): 1.4 nM
ΔTm (Calf thymus DNA [1]): 20.5 °C
ΔTm (Calf thymus DNA [2]): 19.9 °C
GI50 [3]: 0.4 nM
TGI [3]: 4 nM
CC50 ([3]; read-out: LC50 (the source's name)): 190 nM
Activity (Mus musculus): Non-toxic
